DDE Tn6 FP inh: disrupts Tn6 cyclic peptide binding to fibrin D-Dimer-E complex. inhibition, % at 8.3 µM. 370,000 compounds, 0.21% hits. P02675. Fibrin DD(E) TRITC-Tn6 fluorescence polarization displacement;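 active = inhibition above a per-campaign cutoff: mean of compounds within control limits plus 3 SD, cut at about 15% in these data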
mABHD4 FP: inhibits mouse alpha/beta hydrolase domain 4 | Q8VD66 | purified mABHD4, FP-Rh probe fluorescence polarization | inhibition, % at 8.92 µM | 370,000 compounds, 0.54% hits | AID 720543;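 active = inhibition exceeding the mean over every tested compound plus 3 SD, cut at about 30% in these data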
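Test system: mABHD4 protein; Read-out basis: % inhibition; Incubation: 45 min + 60 min at 25 °C; Repeats: single replicate; Technique: fluorescence polarization with parallel and perpendicular emission, 525/598 nm; Compound: 8.92 µM, single dose; Benchmarks: full inhibition S159A mutant plus DMSO, zero as sample-well median.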
TCR-CD3 inh: blocks the human TCR-CD3 interaction; TAMRA-labeled TCR probe fluorescence, biochemical; inhibition, % at 9.4 µM; 360,000 compounds, 0.37% hits; AID 651800;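 note: recombinant mutant TCR 2C K166C tagged with TAMRA read by polarization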
SIAE inh: blocks human sialic acid acetylesterase; 370,000 compounds, 0.69% hits; inhibition, % at 9.66 µM; Q9HAT2; SIAE FP-Rh probe binding, fluorescence polarization;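 active = inhibition above a cutoff: mean of compounds within the control limits plus 3 SD of those, cut at about 17% in these data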
Target sequence (Q9HAT2 whole entry, looked up): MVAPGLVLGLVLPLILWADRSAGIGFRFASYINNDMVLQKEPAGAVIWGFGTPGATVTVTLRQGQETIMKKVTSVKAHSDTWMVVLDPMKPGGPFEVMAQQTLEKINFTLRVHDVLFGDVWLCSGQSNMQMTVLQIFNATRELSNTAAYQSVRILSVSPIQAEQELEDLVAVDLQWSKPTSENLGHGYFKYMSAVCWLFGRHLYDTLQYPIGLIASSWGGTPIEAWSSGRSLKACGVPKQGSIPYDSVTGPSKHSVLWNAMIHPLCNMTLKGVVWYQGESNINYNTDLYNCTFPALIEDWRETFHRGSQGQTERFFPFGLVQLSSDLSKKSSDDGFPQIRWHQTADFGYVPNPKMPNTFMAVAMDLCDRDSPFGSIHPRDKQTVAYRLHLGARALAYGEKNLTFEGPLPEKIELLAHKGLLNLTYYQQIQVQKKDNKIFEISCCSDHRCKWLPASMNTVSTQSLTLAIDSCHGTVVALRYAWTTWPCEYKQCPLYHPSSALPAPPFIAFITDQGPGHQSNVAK
HTRA1 inhibitor: inhibitors of human serine peptidase HTRA1 | 340,000 compounds, 0.5% hits | recombinant HTRA1, FP-rhodamine activity-based probe, fluorescence polarization | inhibition, % at 5.96 µM | Q92743 | AID 504803; in the data active = inhibition above about 36%
DDE Tn7 FP inh: inhibitors of Tn7 peptide binding to human fibrin DD(E) | P02675 | FP displacement of FITC-Tn7 peptide from fibrin DD(E); 0% = median of compound wells per plate | inhibition, % at 8.3 µM | 370,000 compounds, 0.13% hits;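 active = inhibition above the mean of compounds falling within the control limits plus 3 SD of them, cut at about 14% in these data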
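Assay system: Fibrin-DD(E) protein isolated from polymerized human fibrin clots; read-out basis: percent inhibition; medium: Tris/NaCl/CaCl2 buffer, pH 7.8; signal: FP measurement; incubation: 10 min plus 3 h, room temperature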
BSA probe FL: interferes with TAMRA-BSA probe, flagging TCR-CD3 hits. shares compounds with TCR-CD3 inh. AID 652035. 1,200 compounds, 10% hits. inhibition, % at 9.4 µM. TAMRA-labeled BSA probe fluorescence counterscreen; in the data active = inhibition above about 23%
TCR-CD3 conf: TCR-CD3 interaction inhibition, confirmation; AID 652036; TAMRA-labeled TCR probe fluorescence binding assay; 1,200 compounds, 48% hits; inhibition, % at 9.4 µM; shares compounds with TCR-CD3 inh
DDE Tn7 confirm: DD(E)-Tn7 binding inhibition, FP confirmation; inhibition, % at 8.3 µM; FP displacement of TRITC-Tn7 peptide from DD(E); 0% set at plate's compound-well median; 460 compounds, 5% hits; shares compounds with DDE Tn7 FP inh;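 active = inhibition above the campaign cutoff, the mean of compounds within control limits plus 3 SD, cut at about 14% in these data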;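 note: displacers lower polarization since freed probe rises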
DDE Tn7 FP ctr: counter-screen for inhibitors of Tn7 peptide binding to fibrin DD(E); shares compounds with DDE Tn7 FP inh; TRITC-Tn7 probe displacement, fluorescence polarization; inhibition, % at 8.3 µM; 460 compounds, 3% hits;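 active = inhibition above the cutoff, the mean of compounds lying between the control bounds plus 3 SD of those compounds, cut at about 17% in these data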
Tn6 DDE ctr: counter-screen hit for Tn6 peptide-fibrin DD(E) binding disruption; shares compounds with DDE Tn6 FP inh; TRITC-Tn6 fluorescence polarization displacement; 0% = median of compound wells, not DMSO; inhibition, % at 8.3 µM; 680 compounds, 2% hits; AID 720621;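 active = inhibition above the mean of test compounds lying between the control limits plus 3 SD of those, cut at about 14% in these data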
DDE Tn6 confirm: confirmation of inhibitors of Tn6 binding to human fibrin DD(E); shares compounds with DDE Tn6 FP inh; FP displacement of TRITC-Tn6 peptide from DD(E); 0% = per-plate median of test wells; inhibition, % at 8.3 µM; 680 compounds, 10% hits; AID 720631;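 active = inhibition above the mean of compounds lying within the control limits plus 3 SD, cut at about 16% in these data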
mABHD4 conf: ABHD4 (mouse) inhibition, FP confirmation. 1,800 compounds, 55% hits. shares compounds with mABHD4 FP. inhibition, % at 8.92 µM. AID 720658. purified mABHD4, FP-Rh probe fluorescence polarization;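 active = mean inhibition across replicates above the hit cutoff set in the primary screen, cut at about 30% in these data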
SIAE confirm: confirmation of human SIAE inhibitors; inhibition, % at 9.66 µM; SIAE FP-Rh activity-based probe, fluorescence polarization; AID 1117263; 2,300 compounds, 13% hits; shares compounds with SIAE inh;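 active = mean inhibition of the replicates above the hit cutoff set in the primary screen, cut at about 17% in these data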;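 note: inhibitors lower polarization as more probe stays unbound to SIAE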
Hits are given with their value; - = inactive; . = no result shown. Only some compounds are listed: those with a hit (about 1.8% of all), similar ones and a draw of the others. Cut-off read from the data, not from the text of the source, unless noted: active = inhibition above about 19%; inactive = the rest.

SMILES	DDE Tn6 FP inh	mABHD4 FP	TCR-CD3 inh	SIAE inh	HTRA1 inhibitor	DDE Tn7 FP inh	BSA probe FL	TCR-CD3 conf	SIAE confirm	others
COc1ccc(C(=O)OCC(=O)Nc2ncc([N+](=O)[O-])s2)cc1OC	-	38.0	20.6	-	-	-	-	-	.	mABHD4 conf=-
O=C(N1CCC(n2nc(-c3ccccc3)oc2=O)CC1)C1(c2ccccc2)CCCC1	-	-	.	-	.	-	.	.	.
CN(C)c1ccc(Nc2nc(-c3cccnc3)cs2)cc1	-	-	-	-	-	-	.	.	.
CSc1cccc(NC(=O)C2CCCN(c3ncnc4c3nc3n4CCCCC3)C2)c1 (stereo not drawn)	-	-	-	-	-	-	.	.	.
O=C1CCCc2ccccc2N1Cc1ccc(F)cc1	-	-	-	-	-	-	.	.	.
NCC(O)COCCC12CC3CC(CC(C3)C1)C2 (stereo not drawn)	-	-	-	-	-	-	.	.	.
C[C@H](O)[C@@H]1C(=O)N2CCc3ccc(N4CCN(C)CC4)cc3[C@@H]2C[C@@H]1N(C)C(=O)c1cccnc1	-	-	-	-	-	-	.	.	.
COc1cc(C(=O)OCC(=O)N2CCCC2=O)cc(OC)c1C	-	44.6	43.4	17.1	-	-	-	-	-	mABHD4 conf=-
CCOC(=O)C(CNc1ccc(O)cc1)NC(=O)c1ccccc1 (stereo not drawn)	65.7	83.5	64.8	90.6	.	-	-	-	-	Tn6 DDE ctr=-;DDE Tn6 confirm=-;mABHD4 conf=-
CC(CCc1ccccc1)NC(=O)CSc1ccccc1 (stereo not drawn)	-	-	-	-	-	-	.	.	.
O=C(COC(=O)Cc1cccs1)Nc1ccc(OC(F)(F)F)cc1	88.4	107.6	62.0	133.1	-	-	-	-	-
C/C(=N\NC(=O)c1ccc(N2CCCC2=O)cc1)c1ccc(O)cc1O	-	-	23.6	22.3	-	-	-	-	-
O=C(C[C@H]1C[C@H](C(=O)N2CCOCC2)[C@@]2(CCC3CCCC3)c3[nH]c4cc(-c5ccco5)ccc4c3CCN2C1=O)NCc1cccc(C(F)(F)F)c1	-	-	-	-	-	-	.	.	.
CC(=O)Nc1ccc(C(=O)N/N=C/c2cc(Br)cc(Br)c2O)cc1	-	-	39.6	32.7	-	-	-	41.9	-
CC(C)C(=O)N1CCC1(C)C(=O)NCc1ccc(F)cc1Cl (stereo not drawn)	-	-	-	-	.	-	.	.	.
Cc1ccc(C)c(NC(=O)c2cc([N+](=O)[O-])cc([N+](=O)[O-])c2)c1	-	-	-	-	-	-	.	.	.
COc1cccc(-c2cc3nc(C)c(C)c(N4CCN(Cc5ccco5)CC4)n3n2)c1	-	-	.	-	.	-	.	.	.
C[C@](N)(Cc1ccc(O)c(O)c1)C(=O)O	-	-	22.0	18.2	-	-	-	-	-
CCN(CC)S(=O)(=O)c1ccc(C(=O)NCc2ccc3c(c2)cc(C)n3C)cc1	80.2	104.1	73.9	28.3	-	-	-	-	-	Tn6 DDE ctr=-;DDE Tn6 confirm=-;mABHD4 conf=-
CCCNc1c(NC(C)=O)c(=O)oc2ccccc12	-	-	-	-	-	-	.	.	.
CCOC(=O)C1CCCN(C(=O)C2COc3ccccc3O2)C1 (stereo not drawn)	-	45.1	28.2	108.2	-	-	-	-	-	mABHD4 conf=-
O=C(N/N=C/c1cn(Cc2cccc(F)c2)c2ccccc12)c1cc(O)cc(O)c1	-	-	47.3	36.6	-	-	-	27.0	-
CCCCOc1ccc(C(=O)NC2CCCCN(Cc3ccccc3C)C2=O)cc1 (stereo not drawn)	-	-	.	-	.	-	.	.	.
COc1ccc(C2CC(=O)Nc3cc(OC)c(OC)cc32)cc1Br (stereo not drawn)	-	-	-	-	-	-	.	.	.
O=C(CCc1ccc(S(=O)(=O)N2CCOCC2)cc1)N/N=C/c1ccc(O)c(O)c1O	-	-	28.4	27.9	-	-	-	25.3	-
SMILES	DDE Tn6 FP inh	mABHD4 FP	TCR-CD3 inh	SIAE inh	HTRA1 inhibitor	DDE Tn7 FP inh	BSA probe FL	TCR-CD3 conf	SIAE confirm	others
CC1(C)c2[nH]c3ccccc3c2C[C@@H]2C(=O)N(Cc3ccc(F)cc3)C(=O)N21	-	-	-	-	-	16.8	.	.	.	DDE Tn7 confirm=-;DDE Tn7 FP ctr=-
CC(C)C1Nc2c(O)cc(Cl)c([N+](=O)[O-])c2C2C=CCC21 (stereo not drawn)	-	58.1	19.8	22.3	-	-	-	-	-	mABHD4 conf=35.5
Cn1c(=O)cc2c3c(c(N4CCCCC4)ccc31)C(=O)c1ccccc1-2	58.5	103.6	58.0	52.6	.	-	92.8	54.8	23.8	Tn6 DDE ctr=-;DDE Tn6 confirm=22.8;mABHD4 conf=100.3
COc1cc(Nc2nc3c(N)cc(C(F)(F)F)cc3nc2-c2ccccc2)cc(OC)c1OC	-	-	-	-	-	-	.	.	.
Cc1ccc(C(=O)n2ccc3ccc(-c4ccc5ccn(Cc6ccccc6)c5c4)cc32)cc1	-	-	.	-	.	-	.	.	.
C=CCNC(=O)NC[C@@]1(C(=O)OC)CC(=O)N(C)[C@@H]1c1ccccc1	-	-	.	-	.	-	.	.	.
Nc1ccc2c(c1)C/C(=C/c1ccco1)C2=O	-	-	22.4	22.8	-	-	-	-	-
O=C(CCC(=O)Nc1cccc(Cl)c1)N/N=C/c1cc([N+](=O)[O-])ccc1O	-	-	28.5	17.7	-	-	-	40.9	-
Cc1cc(C)c(OCC(=O)OCC(=O)NCCC2=CCCCC2)c(C)c1	-	-	-	-	-	-	.	.	.

Screening results (PubChem BioAssay)
